What was measured:
Format in all cases: functional
[1] = tested on: SK-MEL-5; assay: Growth inhibition of human SK-MEL-5 cells assessed as cell growth at 10^-6 M after 48 hrs by sulforhodamine B assay; conditions: SK-MEL-5, 48 h, read-out: Activity
[2] = tested on: TK-10; assay: Growth inhibition of human TK10 cells assessed as cell growth at 10^-5 M after 48 hrs by sulforhodamine B assay; conditions: TK-10, 48 h, read-out: Activity
[3] = tested on: LOX IMVI; assay: Growth inhibition of human LOXIMVI cells assessed as cell growth at 10^-6 M after 48 hrs by sulforhodamine B assay; conditions: read-out: Activity
[4] = tested on: U-251; assay: Growth inhibition of human U251 cells after 48 hrs by sulforhodamine B assay; conditions: U-251, 48 h; for CC50: read-out: LC50 (the source's name)
How it was run: (§1)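 Adherent cells in RPMI 1640 with 5% FBS and 2 mM L-glutamine were plated at 5000–40,000 cells/well and grown 24 h. Five concentrations (0.01–100 µM, DMSO stock) were added for 48 h at 37 °C. Cells were fixed with cold TCA (10% final) and stained with SRB, read at 515 nm. GI50 came from log concentration–growth curves against time-zero and control plates.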

[5] = tested on: DU-145; assay: Growth inhibition of human DU145 cells assessed as cell growth at 10^-4 M after 48 hrs by sulforhodamine B assay; conditions: DU-145, 48 h, read-out: Activity
How it was run: (§2)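 Five-dose NCI-60 run (0.01, 0.1, 1, 10 and 100 µM, as 10-fold dilutions from a DMSO stock made at 400× the top final level). Cells were grown in RPMI 1640 with 5% FBS and 2 mM glutamine and plated for 24 h. They were then exposed for 48 h at 37 °C and 5% CO2. TCA fixation was followed by SRB staining with A515 read-out. Percent growth was taken relative to time-zero and control plates.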

[6] = tested on: A549; assay: Growth inhibition of human A549/ATCC cells after 48 hrs by sulforhodamine B assay; conditions: A549, 48 h; for CC50: read-out: LC50 (the source's name); how it was run: as §1
[7] = Growth inhibition of human NCI-ADR-RES cells assessed as cell growth at 10^-6 M after 48 hrs by sulforhodamine B assay; conditions: read-out: Activity
[8] = tested on: SF-268; assay: Growth inhibition of human SF268 cells assessed as cell growth at 10^-8 M after 48 hrs by sulforhodamine B assay; conditions: SF-268, 48 h, read-out: Activity
[9] = tested on: SF-539; assay: Growth inhibition of human SF539 cells assessed as cell growth at 10^-4 M after 48 hrs by sulforhodamine B assay; conditions: SF-539, 48 h, read-out: Activity
[10] = tested on: NCI-H322M; assay: Growth inhibition of human NCI-H322M cells assessed as cell growth at 10^-5 M after 48 hrs by sulforhodamine B assay; conditions: read-out: Activity
[11] = tested on: TK-10; assay: Growth inhibition of human TK10 cells after 48 hrs by sulforhodamine B assay; conditions: TK-10, 48 h; for CC50: read-out: LC50 (the source's name); how it was run: as §1
[12] = tested on: A549; assay: Growth inhibition of human A549/ATCC cells assessed as cell growth at 10^-5 M after 48 hrs by sulforhodamine B assay; conditions: A549, 48 h, read-out: Activity; how it was run: as §2
[13] = tested on: COLO 205; assay: Growth inhibition of human COLO205 cells assessed as cell growth at 10^-4 M after 48 hrs by sulforhodamine B assay; conditions: COLO 205, 48 h, read-out: Activity; how it was run: as §2
[14] = tested on: PC-3; assay: Growth inhibition of human PC3 cells assessed as cell growth at 10^-8 M after 48 hrs by sulforhodamine B assay; conditions: PC-3, 48 h, read-out: Activity
[15] = Growth inhibition of human EKVX cells assessed as cell growth at 10^-7 M after 48 hrs by sulforhodamine B assay; conditions: read-out: Activity
How it was run: (§3)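 Five-dose screen at NCI. Cells in RPMI 1640 with 5% FBS and 2 mM L-glutamine, seeded at 5000–40,000 cells/well and grown 24 h at 37 °C, 5% CO2 before dosing, with time-zero plates TCA-fixed. Drug diluted from DMSO stock to 0.01, 0.1, 1, 10 and 100 µM final, 48 h. Cells fixed with cold TCA (10% final), stained with 0.4% SRB and read at 515 nm. Percent growth from Tz, control and test absorbances; GI50, TGI and LC50 from dose-response curves.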

[16] = tested on: HOP-92; assay: Growth inhibition of human HOP92 cells assessed as cell growth at 10^-6 M after 48 hrs by sulforhodamine B assay; conditions: HOP-92, 48 h, read-out: Activity; how it was run: as §3
[17] = tested on: HOP-62; assay: Growth inhibition of human HOP62 cells after 48 hrs by sulforhodamine B assay; conditions: HOP-62, 48 h; for CC50: read-out: LC50 (the source's name); how it was run: as §3
[18] = tested on: COLO 205; assay: Growth inhibition of human COLO205 cells assessed as cell growth at 10^-7 M after 48 hrs by sulforhodamine B assay; conditions: COLO 205, 48 h, read-out: Activity; how it was run: as §2
[19] = tested on: RXF 393; assay: Growth inhibition of human RXF393 cells assessed as cell growth at 10^-5 M after 48 hrs by sulforhodamine B assay; conditions: RXF 393, 48 h, read-out: Activity
[20] = tested on: OVCAR-4; assay: Growth inhibition of human OVCAR4 cells assessed as cell growth at 10^-8 M after 48 hrs by sulforhodamine B assay; conditions: OVCAR-4, 48 h, read-out: Activity
[21] = tested on: KM12; assay: Growth inhibition of human KM12 cells assessed as cell growth at 10^-6 M after 48 hrs by sulforhodamine B assay; conditions: KM12, 48 h, read-out: Activity
[22] = tested on: LOX IMVI; assay: Growth inhibition of human LOXIMVI cells assessed as cell growth at 10^-7 M after 48 hrs by sulforhodamine B assay; conditions: read-out: Activity
[23] = tested on: RPMI-8226; assay: Growth inhibition of human RPMI8226 cells assessed as cell growth at 10^-8 M after 48 hrs by sulforhodamine B assay; conditions: RPMI-8226, 48 h, read-out: Activity
[24] = tested on: SN12C; assay: Growth inhibition of human SN12C cells assessed as cell growth at 10^-7 M after 48 hrs by sulforhodamine B assay; conditions: read-out: Activity
[25] = Growth inhibition of human EKVX cells assessed as cell growth at 10^-6 M after 48 hrs by sulforhodamine B assay; conditions: read-out: Activity; how it was run: as §3
[26] = tested on: UACC-257; assay: Growth inhibition of human UACC257 cells assessed as cell growth at 10^-4 M after 48 hrs by sulforhodamine B assay; conditions: UACC-257, 48 h, read-out: Activity
[27] = tested on: A549; assay: Growth inhibition of human A549/ATCC cells assessed as cell growth at 10^-8 M after 48 hrs by sulforhodamine B assay; conditions: A549, 48 h, read-out: Activity; how it was run: as §2
[28] = tested on: SF-268; assay: Growth inhibition of human SF268 cells assessed as cell growth at 10^-5 M after 48 hrs by sulforhodamine B assay; conditions: SF-268, 48 h, read-out: Activity
[29] = tested on: OVCAR-5; assay: Growth inhibition of human OVCAR5 cells assessed as cell growth at 10^-7 M after 48 hrs by sulforhodamine B assay; conditions: OVCAR-5, 48 h, read-out: Activity
[30] = tested on: MDA-MB-435; assay: Growth inhibition of human MDA-MB-435 cells assessed as cell growth at 10^-8 M after 48 hrs by sulforhodamine B assay; conditions: MDA-MB-435, 48 h, read-out: Activity
[31] = tested on: CAKI-1; assay: Growth inhibition of human CAKI-1 cells assessed as cell growth at 10^-8 M after 48 hrs by sulforhodamine B assay; conditions: CAKI-1, 48 h, read-out: Activity; how it was run: as §2

Work on O=S(=O)(Nc1ccccn1)c1ccc2nc(-c3ccccc3)c(-c3ccccc3)nc2c1 yielded a growth at 1 µM [1] of 78%, a growth at 10 µM [2] of 4% and a growth at 1 µM [3] of 88%. It also gave a GI50 [4] of 2.61 µM, a TGI [4] of over 100 µM and a CC50 [4] of over 100 µM. The growth at 100 µM [5] was 59%, the TGI [6] was over 100 µM and the CC50 [6] was over 100 µM. The growth at 1 µM [7] was 84%, the growth at 0.01 µM [8] was 93% and the growth at 100 µM [9] was 54%. The growth at 10 µM [10] was 35%, the TGI [11] was over 100 µM and the CC50 [11] was over 100 µM. The growth at 10 µM [12] was 9%, the growth at 100 µM [13] was 57% and the growth at 0.01 µM [14] was 97%. For the same molecule, the growth at 0.1 µM [15] was 99%, the growth at 1 µM [16] was 77% and the GI50 [17] was 4.54 µM. The TGI [17] was over 100 µM, the CC50 [17] was over 100 µM and the growth at 0.1 µM [18] was 98%. It also gave a growth at 10 µM [19] of -44%, a growth at 0.01 µM [20] of 100% and a growth at 1 µM [21] of 99%. The growth at 0.1 µM [22] was 97%, the growth at 0.01 µM [23] was 108% and the growth at 0.1 µM [24] was 93%. It also gave a growth at 1 µM [25] of 89%, a growth at 100 µM [26] of 53% and a growth at 0.01 µM [27] of 95%. It also gave a growth at 10 µM [28] of 27%, a growth at 0.1 µM [29] of 93% and a growth at 0.01 µM [30] of 99%. The growth at 0.01 µM [31] was 91%.

Molecule O=S(=O)(Nc1ccc(Cl)cc1)c1ccc2nc(-c3ccccc3)c(-c3ccccc3)nc2c1 has a growth at 1 µM [1] of 83%, a growth at 10 µM [2] of 9% and a growth at 1 µM [3] of 89%. It also gave a CC50 [4] of over 100 µM, a growth at 100 µM [5] of 65% and a TGI [6] of over 100 µM. It also gave a CC50 [6] of over 100 µM, a growth at 1 µM [7] of 89% and a growth at 0.01 µM [8] of 94%. For the same molecule, the growth at 100 µM [9] was 73%, the growth at 10 µM [10] was 37% and the TGI [11] was over 100 µM. The CC50 [11] was over 100 µM, the growth at 10 µM [12] was 5% and the growth at 100 µM [13] was 73%. For the same molecule, the growth at 0.01 µM [14] was 90%, the growth at 0.1 µM [15] was 100% and the growth at 1 µM [16] was 78%. For the same molecule, the GI50 [17] was 3.95 µM, the TGI [17] was over 100 µM and the CC50 [17] was over 100 µM. For the same molecule, the growth at 0.1 µM [18] was 101%, the growth at 10 µM [19] was -41% and the growth at 0.01 µM [20] was 85%. The growth at 1 µM [21] was 102%, the growth at 0.1 µM [22] was 99% and the growth at 0.01 µM [23] was 103%. It also gave a growth at 0.1 µM [24] of 96%, a growth at 1 µM [25] of 91% and a growth at 100 µM [26] of 67%. For the same molecule, the growth at 0.01 µM [27] was 94%, the growth at 10 µM [28] was 27% and the growth at 0.1 µM [29] was 92%. The growth at 0.01 µM [30] was 97% and the growth at 0.01 µM [31] was 87%.

From ChEMBL document CHEMBL2407075, “Sulphonamido-quinoxalines: search for anticancer agent” (Eur J Med Chem, 2013)
